According to PubChem BioAssay AID743238 (Broad Institute, 2013):
About 200 (0.056%) of roughly 360,000 compounds were called active. The entries come from a sample that favours actives as a whole. Unmarked numbers belong to inactive results.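 The calls were made as follows: active = mean normalized replicate activation at least 10% and every replicate at or above 10%; inconclusive = only one of the two criteria met; inactive = mean below 10% and not all replicates reach 10%.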

Assay: Xi reactivation inducers in mouse fibroblasts – imaging, XiGFP fibroblasts, GFP high-content imaging, set 2, primary screen (AID 743238);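 also: 0% = median of on-plate neutral control wells and 100% = ellipticine 6 µM median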
Settings: % GFP-positive cells imaging, 3 d, at 7.58 µM, active compounds read high, cells co-treated with 5-aza-dC sensitizer, scaled so ellipticine positive control = 100%
Method in brief: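 System: 68-5-11 XiGFP fibroblast line; Timing: 3 days compound exposure; Compound dosing: one concentration, pinned; Benchmarks: positive control ellipticine, 6 µM final; Buffer or medium: DMEM containing 5-aza-dC.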

Row | SMILES | activation
1 | CCC(=O)NC[C@H]1[C@@H](c2ccc(C3=CCCC3)cc2)[C@@H](CO)N1C(=O)C1CC1 | -0.043%
2 | C[C@@H](NC(=O)C[C@H]1C[C@@H]2c3cc(NC(=O)Nc4ccccc4F)ccc3O[C@@H]2[C@H](CO)O1)c1ccccc1 | 0.315%
3 | OC[C@@H]1[C@@H](c2ccccc2)C2(CN(Cc3cccc(F)c3)C2)N1CC1CCCC1 | -0.0685%
4 | C[C@@H]1CN([C@H](C)CO)C(=O)c2cccc(NS(C)(=O)=O)c2O[C@@H]1CN(C)S(=O)(=O)c1cccs1 | -1.35%
5 | CCCN1[C@H](CO)[C@H](c2ccc(C#CC3CCCCC3)cc2)[C@@H]1CNC(=O)C1CC1 | 0.049%
6 | O=C(C[C@@H]1CC[C@@H](NS(=O)(=O)c2ccc(F)cc2)[C@H](CO)O1)NCc1ccc(Cl)c(Cl)c1 | 0.0265%
7 | C/C=C/c1ccc([C@H]2[C@@H](CO)N3CCCCN(C(=O)c4ccc(F)cc4)C[C@@H]23)cc1 | 0.11%
8 | CCC(=O)Nc1ccc2c(c1)C(=O)N(C)C[C@@H](OC)[C@@H](C)CN(C(=O)CN(C)C)[C@@H](C)CO2 | 0.206%
9 | CCS(=O)(=O)N1CC2(CN(C(=O)c3ccc(F)cc3)[C@@H](CO)c3c2c2ccc(OC)cc2n3C)C1 | 0.267%
10 | CCCNC(=O)N1C[C@@H](C)[C@@H](OC)CN(C)C(=O)c2ccc(NC(=O)C3CCC3)cc2OC[C@@H]1C | -0.29%
11 | O=C(C1CCCC1)N1CC(=O)N2[C@@H](CO)[C@@H](c3ccc(-c4cccnc4)cc3)[C@@H]2C1 | 0.207%
12 | C[C@H](CO)N1C[C@H](C)[C@H](CN(C)Cc2ccc(C(=O)Nc3ccccc3N)cc2)Oc2ccc(NC(=O)Nc3ccccc3)cc2CC1=O | 0.0505%
13 | CO[C@H]1CN(C)C(=O)c2ccc(NC(=O)C3CCC3)cc2OC[C@H](C)NC[C@@H]1C | 0.146%
14 | C[C@@H](NC(=O)C[C@H]1CC[C@H]2[C@H](COc3ccc(NS(=O)(=O)c4ccc(Cl)cc4)cc3C(=O)N2C)O1)c1ccccc1 | -0.013%
15 | CS(=O)(=O)N1[C@H](C#N)[C@H](c2ccccc2-c2ccc(F)cc2)[C@@H]1CO | 0.0935%
16 | C[C@@H]1CN([C@H](C)CO)C(=O)c2cccc(NS(=O)(=O)c3ccc(Cl)cc3)c2O[C@@H]1CN(C)CC1CC1 | 0.281%
17 | C=C(C)C[C@H]1CCn2cc(nn2)COCCNC1=O | 0.348%
18 | COc1ccc2c3c(n(C)c2c1)[C@@H](CO)N(Cc1ccccc1F)CC31CCN(C(=O)C2CCOCC2)CC1 | -0.019%
19 | C[C@@H]1CCCCO[C@H](CN(C)C(=O)Nc2cccc3ccccc23)[C@@H](C)CN([C@@H](C)CO)C(=O)c2cc(NC(=O)Nc3ccc(F)cc3)ccc2O1 | -0.01%
20 | C[C@@H]1CCCCO[C@H](CN(C)C(=O)CCCN(C)C)[C@H](C)CN([C@@H](C)CO)C(=O)c2cc(NS(=O)(=O)c3ccc(Cl)cc3)ccc2O1 | 0.114%
21 | C[C@H](CO)N1C[C@H](C)[C@@H](CN(C)S(=O)(=O)c2cccs2)Oc2ccc(NC(=O)Nc3ccc(C(F)(F)F)cc3)cc2CC1=O | -0.017%
22 | CC[C@@H]1CC=CC[C@H](C)Oc2ccccc2C(=O)N(C)[C@H](Cc2ccccc2)C(=O)N1 (mixture of isomers) | 0.007%

Row | SMILES | activation
23 | CCC(=C/c1sc2ccc3ccccc3c2[n+]1C)/C=C1\Sc2ccc3ccccc3c2N1C | 68% (active)
24 | CN1C(=O)c2cc(NC(=O)c3ccc(Cl)cc3)ccc2OC[C@H]2O[C@H](CC(=O)O)CC[C@H]21 | 0.521%
25 | Cc1ccc(S(=O)(=O)N(C)CC(=O)NCCc2c[nH]c3ccccc23)cc1 | 0.082%
26 | C[C@@H](NC(=O)[C@H]1[C@H](CO)[C@H]2Cn3c(cccc3=O)[C@@H]1N2Cc1cccnc1)c1ccccc1 | 0.133%
27 | CCCN(C)C[C@@H]1Oc2ncc(C#Cc3ccccc3)cc2C(=O)N([C@H](C)CO)C[C@@H]1C | -0.009%
28 | O=C1C(Cl)=C(Oc2ccccc2)C(=O)c2ccccc21 | 19.2% (active)
29 | C[C@H](NC(=O)C[C@H]1C=C[C@@H](NC(=O)C2CCOCC2)[C@@H](CO)O1)c1ccccc1 | 0.456%
30 | O=C(NCCc1c[nH]c2ccccc12)c1cc2ccccc2oc1=O | -0.0325%
31 | Cc1ccc(S(=O)(=O)Nc2ccc3c(c2)C(=O)N(C)[C@@H]2CC[C@@H](CC(=O)O)O[C@H]2CO3)cc1 | 0.151%
32 | C[C@@H](O)C#Cc1ccc([C@@H]2[C@@H](CO)N3CCCCN(C(=O)c4ccc(F)cc4)C[C@@H]23)cc1 | 0.907%
33 | O=C(Nc1ccccc1F)N[C@@H]1CC[C@H](CCNC(=O)C2CC2)O[C@@H]1CO | 0.587%
34 | COc1ccc2c3c(n(C)c2c1)[C@H](CO)NCC31CN(S(=O)(=O)c2cccc(C)c2)C1 | 0.887%
35 | COc1ccc2c3c(n(C)c2c1)[C@H](CO)N(C(C)=O)CC31CN(Cc2ccc(Cl)cc2)C1 | -0.0005%
36 | N#CC1(Nc2ccc3c4c(cccc24)CC3)CCCCC1 | 40% (active)
37 | O=C(c1ccncc1)N1C[C@H]2[C@@H](c3ccccc31)[C@H](CO)N2C(=O)Nc1ccc(F)cc1 | 0.255%
38 | O=C(NC1Cc2ccccc2C1)[C@H]1[C@H](CO)[C@H]2Cn3c(ccc(C4=CCCCC4)c3=O)[C@H]2N1CC1CC1 | 0.397%
39 | C[C@@H]1CN([C@@H](C)CO)S(=O)(=O)c2ccc(Br)cc2O[C@@H]1CN(C)C(=O)CN(C)C | 0.922%
40 | C[C@@H]1CN([C@@H](C)CO)C(=O)Cc2cc(NC(=O)C3CC3)ccc2O[C@H]1CN(C)C(=O)NC1CCCCC1 | -0.834%
41 | CO[C@@H]1CN(C)C(=O)c2cc(NC(=O)NC3CCCC3)ccc2OC[C@H](C)NC[C@H]1C | 0.41%
42 | CC[C@H]1CC=CC[C@@H](C)Oc2ccccc2C(=O)N(C)[C@H](Cc2ccccc2)C(=O)N1 (mixture of isomers) | -0.034%
43 | CCc1nc2ccc(C(=O)N3CCN(c4cccc(Cl)c4)CC3)cc2nc1CC | 0.143%
44 | COc1ccc2c3c(n(C)c2c1)[C@H](CO)N(Cc1ccccc1)CC31CCN(C)CC1 | 0.287%

Row | SMILES | activation
45 | CN1CCN(C(=O)C[C@@H]2CC[C@@H]3[C@H](COC[C@H](O)CN3CC3CCOCC3)O2)CC1 | 0.0745%
46 | O=C(C[C@@H]1CC[C@@H](NC(=O)c2ccc3c(c2)OCO3)[C@H](CO)O1)NCc1ccc(F)cc1 | 0.149%
47 | CNC(=O)C[C@H]1CC[C@@H]2[C@H](COc3ccc(NC(=O)Nc4cccc(F)c4)cc3C(=O)N2C)O1 | 0.022%
48 | O=S(=O)(NC1CC1)c1ccc2c3c(cccc13)CC2 | 0.001%
49 | C[C@@H]1CC=CC[C@@H](c2ccccc2)NC(=O)[C@@H](Cc2ccccc2)N(C)C(=O)c2ccccc2O1 (mixture of isomers) | 0.0795%
50 | CO[C@@H]1CN(C)C(=O)c2cc(NC(=O)c3cccc(F)c3)ccc2OC[C@H](C)N(C)C[C@@H]1C | -0.118%
51 | O=C([C@@H]1[C@@H](CO)[C@@H]2Cn3c(ccc(-c4cncnc4)c3=O)[C@@H]2N1C(=O)C1CCC1)N1CCCCC1 | 0.322%
52 | CO[C@H]1CN(C)C(=O)c2cc(NC(=O)C3CC3)ccc2OC[C@@H](C)NC[C@H]1C | 0.168%
53 | C/C=C/c1ccccc1[C@H]1[C@@H](C#N)N(c2nc(CC)cs2)[C@@H]1CO | -0.0085%
54 | CCCC#Cc1ccc([C@H]2[C@H]3CN(C(=O)Nc4cc(F)ccc4F)CC(=O)N3[C@H]2CO)cc1 | 0.26%
55 | O=C(C[C@@H]1CC[C@@H]2[C@H](COC[C@H](O)CN2C(=O)C2CC2)O1)NCc1ccncc1 | 0.085%
56 | CC(C)NC(=O)N1[C@H](CO)[C@@H]2c3ccccc3N(C(=O)Nc3cccc(Cl)c3)C[C@@H]21 | 0.198%
57 | CCC(=O)N1CC2(CCN(Cc3ccc(Cl)cc3)CC2)c2c(n(C)c3cc(OC)ccc23)[C@@H]1CO | 0.134%
58 | COc1ccc2c3c([nH]c2c1)[C@@H](CO)N(C(=O)c1ccccc1)CC31CCN(C(=O)Nc2cccc(F)c2)CC1 | 0.295%
59 | O=C(C[C@H]1C[C@H]2c3cc(NC(=O)Nc4ccc(C(F)(F)F)cc4)ccc3O[C@H]2[C@@H](CO)O1)NCc1cccnc1 | 0.387%
60 | C[C@H]1CN([C@@H](C)CO)C(=O)c2c(c3ccccc3n2C)-c2ccccc2CO[C@H]1CN(C)S(=O)(=O)c1ccc(C#N)cc1 | -1.22%
61 | C[C@@H]1CN([C@@H](C)CO)C(=O)c2cc(NS(=O)(=O)c3ccc(F)cc3)ccc2O[C@@H]1CN(C)C(=O)NC1CCCCC1 | 0.0955%
62 | O=C(C[C@H]1C=C[C@@H](NC(=O)CC2CC2)[C@H](CO)O1)NCc1ccc(-c2ccccc2)cc1 | 0.158%
63 | Nc1c(C(=O)c2cccs2)sc2nsc(SCCN3CCCCC3)c12 | 114% (active)
64 | O=C(NC1CCCC1)N1CC(=O)N2[C@H](C1)[C@H](c1ccc(/C=C/c3ccccc3)cc1)[C@@H]2CO | 0.335%
65 | CC(=O)N1[C@@H]2c3ccc(-c4ccccc4)c(=O)n3C[C@@H]2[C@@H](CO)[C@@H]1C(=O)NCc1ccccc1F | 0.21%
